Here are results for 15 compounds from publication PMC5023007 (Bioorganic & medicinal chemistry, 2016).

What is called inhibition is the relative decrease from the control value, in per cent.

In the first assay the target is LPA2 (Homo sapiens, UniProt Q9HBW0). Put plainly: Calcium mobilization assay, potentiation of LPA effect at LPA2. The settings on record: supplemental figure. The assay is classed as cell-based.
Chain of LPA2 (Q9HBW0 whole entry, species assumed): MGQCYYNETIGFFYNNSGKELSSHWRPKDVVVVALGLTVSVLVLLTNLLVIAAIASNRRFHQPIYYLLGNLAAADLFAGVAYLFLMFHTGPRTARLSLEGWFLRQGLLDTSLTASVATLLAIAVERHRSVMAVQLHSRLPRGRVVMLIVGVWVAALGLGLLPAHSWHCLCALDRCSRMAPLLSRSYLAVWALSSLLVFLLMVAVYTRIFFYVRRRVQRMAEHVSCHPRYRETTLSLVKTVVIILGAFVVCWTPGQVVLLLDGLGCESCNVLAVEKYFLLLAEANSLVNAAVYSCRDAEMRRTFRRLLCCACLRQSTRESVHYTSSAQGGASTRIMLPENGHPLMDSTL
As to `O=C(COc1cc(Cl)cc(Cl)c1)N1CCN(c2cccc([N+](=O)[O-])c2)CC1` [Analog 22, 2-(3,5-dichlorophenoxy)-1-(4-(3-nitrophenyl)piperazin-1-yl)ethanone], the “potentiation of LPA effects at LPA2” value is “modest potentiation of LPA effects at LPA2”.

A further assay addresses T1, ATX (Homo sapiens, UniProt Q13822). Put plainly: ATX activity assay with pNP-TMP substrate. The settings on record: read-out: pNP-TMP Inhibition (%). Type of assay: biochemical. The method in brief: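 Runs were in triplicate with human FLAG-fusion ATX, purified, at 10 nM, 10 µM test compound and 1 mM pNP-TMP. Buffer was 50 mM Tris pH 8.0 containing 30 µM BSA, 1 mM CaCl2, 1 mM MgCl2, 5 mM KCl and 140 mM NaCl. Absorbance at 405 nm was read every 2 min over 60 min at 37°C. Values were scaled between no-enzyme (0%) and uninhibited enzyme (100%). Interference control used 100 µM para-nitrophenol ± compound.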
Consider `O=C(COc1ccccc1F)N1CCN(c2cccc([N+](=O)[O-])c2)CC1` [Analog 13, 2-(2-fluorophenoxy)-1-(4-(3-nitrophenyl)piperazin-1-yl)ethanone], for which the inhibition at 10 µM was -14.7 ± 2.9%. Turning to `O=C(COc1ccccc1Cl)N1CCN(c2ccc([N+](=O)[O-])cc2)CC1` [Analog 23, 2-(2-chlorophenoxy)-1-(4-(4-nitrophenyl)piperazin-1-yl)ethanone], the inhibition at 10 µM was -11.9 ± 1.3%. `O=C(COc1ccccc1F)N1CCN(c2ccc([N+](=O)[O-])cc2)CC1` [Analog 24, 2-(2-fluorophenoxy)-1-(4-(4-nitrophenyl)piperazin-1-yl)ethanone]: the inhibition at 10 µM was -22.7 ± 4.2%. Still for that read-out and setting: the result for `O=C(COc1cccc(F)c1)N1CCN(c2ccc([N+](=O)[O-])cc2)CC1` [Analog 27, 2-(3-fluorophenoxy)-1-(4-(4-nitrophenyl)piperazin-1-yl)ethanone] reads -14.1 ± 2.3%. The same measure, in the same setting: the result for `O=C(COc1ccc(F)cc1)N1CCN(c2ccc([N+](=O)[O-])cc2)CC1` [Analog 30, 2-(4-fluorophenoxy)-1-(4-(4-nitrophenyl)piperazin-1-yl)ethanone] reads -12.1 ± 1.2%. The same measure, in the same setting: as for `O=C(COc1ccc(Cl)cc1Cl)N1CCN(c2ccc([N+](=O)[O-])cc2)CC1` [Analog 32, 2-(2,4-dichlorophenoxy)-1-(4-(4-nitrophenyl)piperazin-1-yl)ethanone], the figure is -14.9 ± 4.7%. As for `O=C(O)c1ccc(N2CCN(C(=O)COc3ccccc3F)CC2)cc1` [Analog 57, 4-(4-(2-(2-fluorophenoxy)acetyl)piperazin-1-yl)benzoic acid], the inhibition at 10 µM is -12 ± 6%. Still for that read-out and setting: as for `O=C(O)c1ccc(N2CCN(C(=O)COc3cccc(F)c3)CC2)cc1` [Analog 60, 4-(4-(2-(3-fluorophenoxy)acetyl)piperazin-1-yl)benzoic acid], the figure is -36.5 ± 6.3%; as for `O=C(O)c1ccc(N2CCN(C(=O)COc3cccc(C(F)(F)F)c3)CC2)cc1` [Analog 61, 4-(4-(2-(3-(trifluoromethyl)phenoxy)acetyl)piperazin-1-yl)benzoic acid], -11.4 ± 2.6%; as for `CC(=O)OC1(C(=O)COC(=O)c2ccco2)CC2CCC3C4C=CC(=O)CC4(C)CCC3C2(C)C1` (stereo not shown) [GRI 519441], -45.4 ± 2.5%.

In a further assay the target is T1, ATX. Put plainly: ATX activity assay with FS-3 substrate. Type of assay: biochemical. Conditions: 10 μM compound, 10 nM ATX, 1 μM FS-3. The method in brief:
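Purified human FLAG-tagged ATX at 10 nM with 10 µM test compound and 1 µM FS-3 in 50 mM Tris pH 8.0, 30 µM BSA, 1 mM CaCl2, 1 mM MgCl2, 5 mM KCl, 140 mM NaCl. Fluorescence (ex 485/em 520 nm) was read every 2 min for 60 min at 37°C, in triplicate. Signal was normalized to no-ATX (0%) and ATX-without-compound (100%). Interference was checked with 100 nM carboxyfluorescein ± compound.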
As for `CC(C)(C)CN(Cc1cccc(CN)c1)C(=O)c1ccc(-c2ccc(F)cc2)nc1` [GRI 792685], the “FS-3 Inhibition (%)” value is “false positive”.

Still in this assay, the particulars now being: read-out: FS-3 Inhibition (%), 10 μM compound, 10 nM ATX, 1 μM FS-3.
For the compound `COc1ccc2c(c1)C(NCc1cc(OC)c(OC)cc1N)CCO2` (stereo not shown) [GRI 93694], the inhibition at 10 µM is 48 ± 4.4%. On the same count and under the same terms, as for `CCCCCCCCCCCCCC(=O)NC(CCC(=O)O)C(=O)O` (stereo not shown) [GRI 96880], the figure is 54.1 ± 0.2%; as for `O=C(CCCOc1ccc(Cl)cc1Cl)N1CCN(c2ccc([N+](=O)[O-])cc2)CC1` [GRI 392104], 65.5 ± 3.2%; as for `CC(=O)OC1(C(=O)COC(=O)c2ccco2)CC2CCC3C4C=CC(=O)CC4(C)CCC3C2(C)C1` (stereo not shown) [GRI 519441], 59.7 ± 1.7%.
